# Source: PubChem BioAssay
# VIM-2 inhibitor: VIM-2 metallo-beta-lactamase inhibitors, primary screen, biochemical, epi-absorbance readout, Pseudomonas aeruginosa enzyme | purified VIM-2, nitrocefin hydrolysis, epi-absorbance fluorescence | inhibition, % at 5.6 µM | 0.89% of 290,000 active;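 active means inhibition above the mean of all tested compounds plus 3 SD, cutoff set per screening run, cut at about 7.5% in these data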;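 further: red hydrolysis product quenches plate fluorescence so inhibitors raise well fluorescence; 0% = enzyme with DMSO and 100% = DMSO without enzyme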
# PAFAH1B3 inh: PAFAH1B3 enzyme inhibitors, primary screen, biochemical, fluorescence polarization, human. Platelet-activating factor acetylhydrolase IB subunit alpha1 (Homo sapiens), Q15102. recombinant PAFAH1B3, FP-rhodamine probe. inhibition, % at 3.39 µM. 0.28% of 340,000 active;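 active means inhibition above the screen-wide average of all tested compounds plus 3 SD, cut at about 25% in these data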;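 further: 0% = enzyme with DMSO only and 100% = wells lacking PAFAH1B3 protein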
# Target sequence (Q15102 whole entry, looked up): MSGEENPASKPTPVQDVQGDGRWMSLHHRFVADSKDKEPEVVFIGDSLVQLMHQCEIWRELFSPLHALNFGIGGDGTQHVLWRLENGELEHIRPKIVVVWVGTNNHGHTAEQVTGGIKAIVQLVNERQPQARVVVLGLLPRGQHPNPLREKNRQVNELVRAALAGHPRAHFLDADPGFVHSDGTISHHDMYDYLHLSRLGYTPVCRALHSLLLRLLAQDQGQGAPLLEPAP
# pPAFAH FP inh: pPAFAH enzyme inhibitors, primary screen, biochemical, fluorescence polarization, human; recombinant pPAFAH, FP-rhodamine probe fluorescence polarization; inhibition, % at 3.39 µM; 1.5% of 330,000 active; AID 463082, 2010;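 active means inhibition above the mean inhibition across the screen plus 3 SD, cut at about 25% in these data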;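 further: inhibitors block binding of the rhodamine activity-based probe so polarization drops; 0% = enzyme with DMSO and 100% = wells lacking pPAFAH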
# IMP-1 inhibitor: IMP-1 metallo-beta-lactamase inhibitors, primary screen, biochemical, epi-absorbance readout, Pseudomonas aeruginosa enzyme; metallo-beta-lactamase IMP-1 (Pseudomonas aeruginosa); purified IMP-1, nitrocefin hydrolysis, epi-absorbance fluorescence; inhibition, % at 5.6 µM; 0.45% of 290,000 active; AID 1556, 2009;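 active means inhibition above the mean plus 3 SD of all compounds in the same screening run, cut at about 4.5% in these data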;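 further: 0% = IMP-1 with DMSO and 100% = DMSO wells lacking enzyme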
#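 Material – recombinant IMP-1 enzyme, purified · Amount – IMP-1 0.2 nM before substrate addition · Medium – HEPES buffer pH 7.1 with ZnSO4 and Brij 35 · Timing – 25 °C, 15 min preincubation, 25 min reaction · Measured by – plate fluorescence quenching by hydrolysis product, ex 480/em 530 nm · Read-out – percent enzyme inhibition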
# PAFAH1B2 inh: PAFAH1B2 enzyme inhibitors, primary screen, biochemical, fluorescence polarization, human. Platelet-activating factor acetylhydrolase IB subunit alpha2 (Homo sapiens), P68402. recombinant PAFAH1B2, FP-rhodamine activity probe. inhibition, % at 3.39 µM. 1.2% of 340,000 active. AID 492953, 2010;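 active means inhibition above the mean of all tested compounds plus 3 SD, cut at about 24% in these data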;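 further: 0% = enzyme with DMSO and 100% = wells lacking PAFAH1B2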
# Target sequence (P68402 whole entry, looked up): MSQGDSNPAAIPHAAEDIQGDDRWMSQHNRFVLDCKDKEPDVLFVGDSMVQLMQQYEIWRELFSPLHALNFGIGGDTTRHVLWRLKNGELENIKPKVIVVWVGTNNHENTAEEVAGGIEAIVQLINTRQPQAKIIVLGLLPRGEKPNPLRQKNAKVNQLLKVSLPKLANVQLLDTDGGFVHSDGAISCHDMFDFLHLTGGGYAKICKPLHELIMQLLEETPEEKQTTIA
# PAFAH2 FP inh: PAFAH2 enzyme inhibitors, primary screen, biochemical, fluorescence polarization, human; AID 492956, 2010; 0.99% of 340,000 active; inhibition, % at 3.39 µM; Platelet-activating factor acetylhydrolase 2, cytoplasmic (Homo sapiens), Q99487; recombinant PAFAH2, FP-rhodamine activity probe;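 active means inhibition above the mean over all tested compounds plus 3 SD, cut at about 30% in these data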;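 further: inhibitors block probe labeling of enzyme so polarization drops; 0% = enzyme with DMSO and 100% = wells lacking PAFAH2 protein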
# * = called active by the depositor; nt = no result shown; ! = a repeat was not active. Rows were chosen to be rich in hits. Some 3.6% of all compounds tested hit in one or more screens of this group.
SMILES,VIM-2 inhibitor,PAFAH1B3 inh,pPAFAH FP inh,IMP-1 inhibitor,PAFAH1B2 inh,PAFAH2 FP inh
O=C(COC(=O)CCNS(=O)(=O)c1ccc(Cl)cc1)NCc1ccco1,-2,2,27*,-2,14,3
COc1ccc(-c2cc(=O)oc3c(C)c(OCC(=O)Nc4cccnc4)ccc23)cc1,0,-4,13,6.7*,-1,2
N#Cc1c(N2CCN(c3ccc(F)cc3)CC2)nc(N)c2c(N)nc3c(c12)CC(=O)N3C1CC1,-4,4,nt,-3,5,3
Cc1ccccc1CNC(=O)CN(c1ccccc1Cl)S(C)(=O)=O,-1,3,0,-4,3,10
CCOc1ccc(S(=O)(=O)Nc2ccc(C(=O)NCCCN3CCOCC3)cc2)cc1,nt,3,6,nt,1,-1
CSc1cccc(NC(=O)C2CCCN(c3ncnc4c3nc3n4CCCCC3)C2)c1 (configuration not stated),-1,3,6,-5,-2,0
N#Cc1c(NC(=O)CSc2n[nH]c(N)n2)oc(-c2ccccc2)c1-c1ccccc1,-3,10,12,-1,25*,-3
CC1(C)CC(=O)C2=C(C1)c1c(ccc3ccccc13)NC2c1ccc(C(=O)O)cc1 (configuration not stated),-3,-2,5,-4,-2,5
CN(C)CCSc1nnc2[nH]c3ccccc3c2n1,10*,-1,4,-1,4,14
COc1ccccc1NS(=O)(=O)c1cc(C(=O)N2CCCC2)ccc1F,nt,2,nt,nt,1,13
CC(C)(C)n1cnc2cc(NCc3ccc(Br)cc3)ccc21,-3,6,8,-2,34*,1
CCc1c(C)c2ccc(OCC(=O)NCC3CCC(C(=O)O)CC3)cc2oc1=O (configuration not stated),-2,6,2,-1,4,-3
CC(C)(C)NC(=O)c1cccc2c1C(=O)c1ccccc1-2,5,-2,1,-3,-2,-2
COc1ccc(-c2n[nH]c(=S)n2-c2ccc(C)cc2)cc1OC,2,5,4,-2,4,2
CCOC(=O)c1ccc(NC2=CC(=O)C(=O)c3ccccc32)cc1,-1,58*,17,-1,14,38*
Nc1ncnc2c1nc(Sc1ccc(Cl)cc1)n2[C@@H]1O[C@@H]2COP(=O)(O)O[C@H]2[C@H]1O,nt,4,2,nt,26*,-4
Cc1cccnc1NC(=O)c1cccc(S(=O)(=O)N2CCCc3ccccc32)c1,-2,2,0,-2,29*,1
O=S(=O)(O)c1cc(O)c2cc(Nc3ccccc3)ccc2c1,nt,43*,nt,nt,26*,42*
Nc1ncc(Br)cc1S(=O)(=O)NCCC(=O)NCCc1ccc(Cl)cc1,-3,2,5,1,26*,2
O=C1CC[C@@H](OCc2ccccc2)CCN1CC[C@H](Sc1ccccc1)c1ccccc1,2,-2,32*,-2,5,33*
C/C(=N/Nc1ccc([N+](=O)[O-])cc1)c1ccc(C)cc1C,-1,11,10,-4,3,2
CC(Cc1n[nH]c(=S)o1)c1ccccc1 (configuration not stated),-4,2,2,-2,26*,13
N#Cc1ccsc1NC(=O)COC(=O)c1ccc(NC(N)=O)cc1,-2,-18,3,-2,-9,5
O=C1NN(c2ccccc2)C(=O)/C1=C\c1ccc(-c2cc([N+](=O)[O-])ccc2O)o1,-7,33*,nt,-5,13,30*
Cc1onc(-c2ccccc2)c1C(=O)NC1CCC(C)CC1 (configuration not stated),nt,1,3,nt,3,-1
SMILES,VIM-2 inhibitor,PAFAH1B3 inh,pPAFAH FP inh,IMP-1 inhibitor,PAFAH1B2 inh,PAFAH2 FP inh
O=C(CN1C(=O)/C(=C/c2cccc(Cl)c2)SC1=S)NC1C=CS(=O)(=O)C1 (configuration not stated),-2,4,4,4,7,8
COc1cc2c(C#N)c(N3CCN(C)CC3)nc(N)c2c(N)n1,3,3,6,-4,2,-5
O=C(CSc1ccc([N+](=O)[O-])cc1)c1ccccc1,nt,0,nt,nt,1,2
COc1cccc(C2c3c(oc4ccc(F)cc4c3=O)C(=O)N2CCN2CCOCC2)c1OC (configuration not stated),8.1*,-2,-2,0,1,4
COc1ccc(C=Nc2cccnc2N)cc1,1,7,27*,-2,-2,4
Cc1ccc(C(=O)O/N=C(\N)Cc2cccs2)c(Cl)c1,-1,1,12,-1,5,35*
O=C(NC1CCC(Oc2ccc(C(=O)O)cc2)CC1)NC12CC3CC(CC(C3)C1)C2 (configuration not stated),nt,11,1,nt,4,2
NC(=O)c1nsc(C(=O)N(c2ccccc2)C(C(=O)NCc2ccc(F)cc2)c2ccc(O)cc2)c1N (configuration not stated),-2,0,-2,-4,5,-7
COc1ccc(NS(=O)(=O)c2cccc(C(=O)NNC(=O)NCCCl)c2)cc1,-1,6,6,-5,0,-5
CC1CCN(S(=O)(=O)c2ccc(NC(=O)[C@@H]3CCCC[C@@H]3C(=O)O)cc2)CC1,-2,1,1,-3,48*,4
O=C1NN(c2ccc(Cl)cc2)C(=O)/C1=C\c1ccc(-c2cccc(C(=O)O)c2)o1,0,27*,nt,0,21,36*
Cc1nc2nc[nH]n2c(=O)c1NC(=O)CC12CC3CC(CC(C3)C1)C2,-2,8,3,-3,25*,36*!
Cc1ccccc1C(=O)Nc1ccc(C(=O)NNC(=O)CCCOc2ccc(Cl)cc2Cl)cc1,0,-4,4,-1,0,-2
O=C1C(=O)c2ccc(-c3ccccc3)cc2-c2ccccc21,2,58*,19,-5,9,51*
O=C(COC(=O)Cc1ccc(F)cc1)NC1CCCCCC1,nt,3,nt,nt,5,20
C=CCN(C(=O)c1cccc(S(=O)(=O)N2CCN(C)CC2)c1)c1nc(-c2ccccc2)cs1,-1,0,3,-3,0,-1
COc1ccc(/C=C2\S/C(=N/S(=O)(=O)c3cccs3)NC2=O)cc1,-5,2,5,-4,4,-6
CN1CCN(C(=O)c2cnn3c(C(F)(F)F)cc(-c4cccs4)nc23)CC1,8.6*,10,2,-4,8,-3
COc1cccc(-c2nnc3sc(-c4cccs4)nn23)c1,1,-1,-3,0,6,6
O=C(NCc1cccc(OC(F)(F)F)c1)c1cccc2c1C(=O)c1ccc(-c3ccc(F)cc3OCc3ccccc3)cc1S2(=O)=O,nt,-8,15,nt,-9,-10
